Activity calls are given as the source filed them. No cut-off for these calls is given here.
What was measured:
HeLa [1] = experiment: Cytostatic activity against human HeLa cells at 1 to 10 uM after 72 hrs by MTT assay; assay type: functional, cell-based
Outline: (§1)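 Monolayers in DMEM with 10% FBS, 2 mM L-glutamine, penicillin and streptomycin (37 °C, 5% CO2) were seeded at 3000–6000 cells/well on day 0. Five 10-fold dilutions (0.01–100 µM) were added, followed by 72-h incubation and MTT read-out. Absorbances were converted to percentage growth by the NIH formulae. Each point was run in quadruplicate in three experiments; ANOVA with Tukey test.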

SW-620 [2] = experiment: Cell cycle arrest in human SW620 cells assessed as accumulation at subG1 phase at 5 uM after 24 hrs by propidium iodide staining based flow cytometeric analysis (reference value: 18 +/- 1%); assay type: functional
Outline: (§2)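 Cells seeded at 3 × 10^4 per well and treated 24 h later with 1, 5 or 10 µM for 24 and 48 h. Adherent and floating cells were pooled, washed in PBS and fixed in 70% ethanol. They were then stained with propidium iodide 10 µg/mL plus RNase A 0.2 µg/mL. Flow cytometry counted 10000 events; each point was run in triplicate; significance was taken at p < 0.05.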

MIA PaCa-2 [3] = experiment: Cell cycle arrest in human MIAPaCa2 cells assessed as accumulation at G1 phase at 5 uM after 48 hrs by propidium iodide staining based flow cytometeric analysis (reference value: 65.2 +/- 1.9%); assay type: functional
MIA PaCa-2 [4] = experiment: Cell cycle arrest in human MIAPaCa2 cells assessed as accumulation at G2/M phase at 1 uM after 24 hrs by propidium iodide staining based flow cytometeric analysis (reference value: 19.5 +/- 3.9%); assay type: functional
MCF7 = experiment: Antiproliferative activity against human MCF7 cells at 0.1 to 10 uM after 72 hrs by MTT assay; assay type: functional, cell-based
Outline: (§3)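 Monolayer cells in DMEM with 10% FBS, 2 mM L-glutamine, penicillin and streptomycin at 37 °C, 5% CO2. Seeded at 3000-6000 cells/well by doubling time on day 0. Five 10-fold dilutions (0.01–100 µM) were added and incubated 72 h. MTT read-out, converted to percentage growth. IC50 by linear regression between bracketing concentrations. Quadruplicate points, three independent experiments, ANOVA/Tukey p<0.05.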

MIA PaCa-2 [5] = experiment: Cell cycle arrest in human MIAPaCa2 cells assessed as accumulation at G1 phase at 10 uM after 48 hrs by propidium iodide staining based flow cytometeric analysis (reference value: 65.2 +/- 1.9%); assay type: functional
SW-620 [6] = experiment: Induction of apoptosis in human SW620 cells assessed as morphological changes after 24 to 48 hrs by microscopic analysis; assay type: functional, cell-based
Outline: (§4)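 Cells were seeded at 3 × 10^4 per well and exposed 24 h later to 1, 5 or 10 µM for 24 and 48 h. Apoptotic morphology (cell shrinkage, chromatin condensation) was scored by inverted light microscopy at 200× magnification.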

SK-BR-3 = experiment: Antiproliferative activity against human SKBR3 cells at 0.1 to 10 uM after 72 hrs by MTT assay; assay type: functional, cell-based; outline: as §3
WI-38 [7] = experiment: Antiproliferative activity against human WI38 cells at 0.1 to 10 uM after 72 hrs by MTT assay; assay type: cell-based; conditions: wi-38, 72 h; outline: as §3
MIA PaCa-2 [8] = experiment: Cell cycle arrest in human MIAPaCa2 cells assessed as accumulation at S phase at 10 uM after 24 hrs by propidium iodide staining based flow cytometeric analysis (reference value: 29.2 +/- 4.2%); assay type: functional
MIA PaCa-2 [9] = experiment: Induction of apoptosis in human MIAPaCa2 cells assessed as morphological change after 24 to 48 hrs by microscopic analysis; assay type: functional, cell-based; outline: as §4
MIA PaCa-2 [10] = experiment: Cell cycle arrest in human MIAPaCa2 cells assessed as accumulation at subG1 phase at 5 uM after 48 hrs by propidium iodide staining based flow cytometeric analysis (reference value: 46.8 +/- 0.7%); assay type: functional
HeLa [11] = experiment: Antiproliferative activity against human HeLa cells after 72 hrs by MTT assay; assay type: functional, cell-based; conditions: Homo sapiens, HeLa, 72 h; outline: as §3
SW-620 [12] = experiment: Induction of apoptosis in human SW620 cells assessed as morphological change at 5 to 10 uM after 24 to 48 hrs by microscopic analysis; assay type: functional, cell-based; outline: as §4
SW-620 [13] = experiment: Cell cycle arrest in human SW620 cells assessed as accumulation at G2/M phase at 5 uM after 48 hrs by propidium iodide staining based flow cytometeric analysis (reference value: 16.1 +/- 0.9%); assay type: functional
MIA PaCa-2 [14] = experiment: Cell cycle arrest in human MIAPaCa2 cells assessed as accumulation at G2/M phase at 5 uM after 48 hrs by propidium iodide staining based flow cytometeric analysis (reference value: 14.3 +/- 1.8%); assay type: functional
MIA PaCa-2 [15] = experiment: Cell cycle arrest in human MIAPaCa2 cells assessed as accumulation at subG1 phase at 1 uM after 24 hrs by propidium iodide staining based flow cytometeric analysis (reference value: 48.7 +/- 0.7%); assay type: functional
SW-620 [16] = experiment: Cytostatic activity against human SW620 cells at 1 to 10 uM after 72 hrs by MTT assay; assay type: functional, cell-based; outline: as §1
WI-38 [17] = experiment: Cytostatic activity against human WI38 cells at 1 to 10 uM after 72 hrs by MTT assay; assay type: ADME, cell-based; conditions: wi-38, 72 h; outline: as §1
SW-620 [18] = experiment: Cell cycle arrest in human SW620 cells assessed as accumulation at S phase at 1 uM after 24 hrs by propidium iodide staining based flow cytometeric analysis (reference value: 48.4 +/- 1.4%); assay type: functional
HEp-2 = experiment: Antiproliferative activity against human Hep2 cells at 0.1 to 10 uM after 72 hrs by MTT assay; assay type: functional, cell-based; outline: as §3
MIA PaCa-2 [19] = experiment: Antiproliferative activity against human MIAPaCa2 cells at 0.1 to 10 uM after 72 hrs by MTT assay; assay type: functional, cell-based; outline: as §3
Nucleic Acid [20] = experiment: Binding affinity to calf thymus DNA assessed as fluorescence quenching at compound to DNA ratio of 0.28 by fluorimetric titrations; assay type: nucleic-acid assay; conditions: Bos taurus
Outline: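 Fluorimetric titration: portions of ct-DNA (sonicated, filtered, concentration as phosphate) added to compound in cacodylate buffer pH 7.0, I = 0.05 mol dm^-3. Emission 350–600 nm, sample absorbance <0.05 at excitation, mostly DNA excess (r < 0.1). Ks and n = [bound compound]/[DNA phosphate] by non-linear least-squares Scatchard fitting.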

SW-620 [21] = experiment: Cell cycle arrest in human SW620 cells assessed as accumulation at subG1 phase at 5 uM after 48 hrs by propidium iodide staining based flow cytometeric analysis (reference value: 29.1 +/- 1.1%); assay type: functional; outline: as §2
SW-620 [22] = experiment: Cell cycle arrest in human SW620 cells assessed as accumulation at subG1 phase at 1 uM after 24 hrs by propidium iodide staining based flow cytometeric analysis (reference value: 18 +/- 1%); assay type: functional
SW-620 [23] = experiment: Cell cycle arrest in human SW620 cells assessed as accumulation at G1 phase at 10 uM after 24 hrs by propidium iodide staining based flow cytometeric analysis (reference value: 29.3 +/- 1.5%); assay type: functional
Nucleic Acid [24] = experiment: Binding affinity to calf thymus DNA assessed as UV/Vis spectral change at compound to DNA ratio of 0.44 by UV/Vis titrations; conditions: Bos taurus
MIA PaCa-2 [25] = experiment: Antiproliferative activity against human MIAPaCa2 cells after 72 hrs by MTT assay; assay type: functional, cell-based; conditions: Homo sapiens, MIA PaCa-2, 72 h; outline: as §3
MIA PaCa-2 [26] = experiment: Cell cycle arrest in human MIAPaCa2 cells assessed as accumulation at G1 phase at 1 uM after 48 hrs by propidium iodide staining based flow cytometeric analysis (reference value: 65.2 +/- 1.9%); assay type: functional

In the case of Cl.c1cnc2nc3ccc4ccc(C5=NCCN5)cc4n3c2c1, the Activity (HeLa [1]) is reported as “Active”, the Activity (SW-620 [2]) is reported as 24.4% and the Activity (MIA PaCa-2 [3]) is reported as 42.4%. The Activity (MIA PaCa-2 [4]) was 21.3%, the Activity (MCF7) was “Active” and the Activity (MIA PaCa-2 [5]) was 26.1%. For the same compound, the Activity (SW-620 [6]) was “Dose-dependent effect”, the Activity (SK-BR-3) was “Active” and the Activity (WI-38 [7]) was “Toxic”. The Activity (MIA PaCa-2 [8]) was 29.3%, the Activity (MIA PaCa-2 [9]) was “Dose-dependent effect” and the Activity (MIA PaCa-2 [10]) was 56.6%. The IC50 (HeLa [11]) was 410 nM, the Activity (SW-620 [12]) was “Active” and the Activity (SW-620 [13]) was 1.5%. For the same compound, the Activity (MIA PaCa-2 [14]) was 20.8%, the Activity (MIA PaCa-2 [15]) was 57.8% and the Activity (SW-620 [16]) was “Active”. For the same compound, the Activity (WI-38 [17]) was “Toxic”, the Activity (SW-620 [18]) was 27.2% and the Activity (HEp-2) was “Active”. For the same compound, the Activity (MIA PaCa-2 [19]) was “Active”, the log Ks (Nucleic Acid [20]) was 5.9 and the Activity (SW-620 [21]) was 47.6%. The Activity (SW-620 [22]) was 14.3%, the Activity (SW-620 [23]) was 33.7% and the log Ks (Nucleic Acid [24]) was 5.4. For the same compound, the IC50 (MIA PaCa-2 [25]) was 740 nM and the Activity (MIA PaCa-2 [26]) was 42.4%.

From ChEMBL document CHEMBL1806443, “Novel imidazo[4,5-b]pyridine and triaza-benzo[c]fluorene derivatives: synthesis, antiproliferative activity and DNA binding studies” (Eur J Med Chem, 2011)
